Experimental data: ChEMBL document CHEMBL4145671, “Development of Kinase-Selective, Harmine-Based DYRK1A Inhibitors that Induce Pancreatic Human β-Cell Proliferation” (J Med Chem, 2018)
Blank lines part the entries; values can stand above or below the compound they belong to. Activity calls are given as the source filed them. The calls are words filed in the database; no cut-off is given here.

Experiments:
[1] = test system: Pancreatic islet; assay: Induction of beta-cell proliferation in human pancreatic islets at 10 uM incubated for 96 hrs by Ki67 and insulin immunolabelling method; assay type: functional, cell-based
Method in brief: (§1)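 Human islets from the NIH/NIDDK IIDP dispersed onto coverslips with Accutase, then treated with compound or vehicle (0.1% DMSO) in RPMI1640 complete medium for 96 h. Cells fixed, stained for insulin and Ki67, imaged; Ki67/insulin double-positive and total insulin-positive cells counted. Islets from 3 to 5 adult donors, at least 1000 beta cells counted per donor; n = 4–5, SEM.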

[2] = test system: Pancreatic islet; assay: Induction of beta-cell proliferation in human pancreatic islets at 30 uM incubated for 96 hrs by Ki67 and insulin immunolabelling method; assay type: functional, cell-based; method in brief: as §1
[3] = test system: Pancreatic islet; assay: Induction of beta-cell proliferation in human pancreatic islets incubated for 96 hrs by Ki67 and insulin immunolabelling method; assay type: functional, cell-based; method in brief: as §1
[4] = Toxicity in human pancreatic islets at 30 uM; assay type: cell-based; settings: pancreatic islet
[5] = target: Dual specificity tyrosine-phosphorylation-regulated kinase 1A (Rattus norvegicus) (UniProt Q63470); assay: Inhibition of DYRK1A in rat R7T1 cells expressing expressing NFAT2-GFP assessed as induction of NFAT2-GFP nuclear translocation at 10 uM incubated for 24 hrs by; assay type: cell-based
Method in brief: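 Immortalized R7T1 rat beta cells infected with adenovirus expressing NFAT2-GFP for 48 h, then exposed to compound at 10 μM for a further 24 h. Cells imaged and NFAT2-GFP nuclear translocation scored as nuclear frequency, at least 1000 cells counted; n = 3, SEM.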

[6] = target: Cyclin-dependent kinase 8 (Homo sapiens) (UniProt P49336); assay: Inhibition of human CDK8 expressed in bacterial expression system assessed as remaining enzyme activity at 10 uM by kinome scan assay
Chain of Cyclin-dependent kinase 8 (Homo sapiens) (P49336 whole entry): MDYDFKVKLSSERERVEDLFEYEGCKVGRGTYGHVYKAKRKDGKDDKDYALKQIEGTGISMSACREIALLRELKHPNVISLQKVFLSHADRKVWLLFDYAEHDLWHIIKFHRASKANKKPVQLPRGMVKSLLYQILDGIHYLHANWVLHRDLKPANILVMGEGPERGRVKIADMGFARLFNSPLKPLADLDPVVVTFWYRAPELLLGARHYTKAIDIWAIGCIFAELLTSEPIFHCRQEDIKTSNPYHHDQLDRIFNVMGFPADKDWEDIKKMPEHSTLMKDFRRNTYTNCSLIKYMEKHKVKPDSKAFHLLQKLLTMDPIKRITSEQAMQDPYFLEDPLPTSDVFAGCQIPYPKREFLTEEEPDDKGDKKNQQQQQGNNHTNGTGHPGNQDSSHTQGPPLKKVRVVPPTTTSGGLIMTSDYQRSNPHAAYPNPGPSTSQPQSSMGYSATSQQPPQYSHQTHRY

[7] = target: Cyclin-dependent kinase 19 (Homo sapiens) (UniProt Q9BWU1); assay: Inhibition of human CDK11 expressed in bacterial expression system assessed as remaining enzyme activity at 10 uM by kinome scan assay
Chain of Cyclin-dependent kinase 19 (Homo sapiens) (Q9BWU1 whole entry): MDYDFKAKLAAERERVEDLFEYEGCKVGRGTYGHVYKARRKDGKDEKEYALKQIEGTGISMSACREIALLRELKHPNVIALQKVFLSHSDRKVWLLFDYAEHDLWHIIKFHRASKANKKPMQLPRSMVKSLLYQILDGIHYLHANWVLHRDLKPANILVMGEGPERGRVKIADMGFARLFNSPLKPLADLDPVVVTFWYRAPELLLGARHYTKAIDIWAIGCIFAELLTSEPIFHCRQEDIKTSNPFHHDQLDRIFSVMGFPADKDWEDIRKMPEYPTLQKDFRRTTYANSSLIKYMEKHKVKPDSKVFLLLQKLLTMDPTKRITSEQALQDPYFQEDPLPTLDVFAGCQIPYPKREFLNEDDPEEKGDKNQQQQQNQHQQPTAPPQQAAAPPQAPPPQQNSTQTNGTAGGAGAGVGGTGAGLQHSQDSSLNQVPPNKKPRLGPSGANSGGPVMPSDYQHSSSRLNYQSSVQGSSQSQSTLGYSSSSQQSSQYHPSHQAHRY

[8] = target: Cyclin-dependent kinase 7 (Homo sapiens) (UniProt P50613); assay: Inhibition of human CDK7 expressed in mammalian expression system assessed as remaining enzyme activity at 10 uM by kinome scan assay
[9] = target: Cyclin-dependent kinase-like 5 (Homo sapiens) (UniProt O76039); assay: Inhibition of human CDKL5 expressed in mammalian expression system assessed as remaining enzyme activity at 10 uM by kinome scan assay
[10] = target: Citron Rho-interacting kinase (Homo sapiens) (UniProt O14578); assay: Inhibition of human CIT expressed in bacterial expression system assessed as remaining enzyme activity at 10 uM by kinome scan assay
Chain of Citron Rho-interacting kinase (Homo sapiens) (O14578 whole entry, canonical isoform): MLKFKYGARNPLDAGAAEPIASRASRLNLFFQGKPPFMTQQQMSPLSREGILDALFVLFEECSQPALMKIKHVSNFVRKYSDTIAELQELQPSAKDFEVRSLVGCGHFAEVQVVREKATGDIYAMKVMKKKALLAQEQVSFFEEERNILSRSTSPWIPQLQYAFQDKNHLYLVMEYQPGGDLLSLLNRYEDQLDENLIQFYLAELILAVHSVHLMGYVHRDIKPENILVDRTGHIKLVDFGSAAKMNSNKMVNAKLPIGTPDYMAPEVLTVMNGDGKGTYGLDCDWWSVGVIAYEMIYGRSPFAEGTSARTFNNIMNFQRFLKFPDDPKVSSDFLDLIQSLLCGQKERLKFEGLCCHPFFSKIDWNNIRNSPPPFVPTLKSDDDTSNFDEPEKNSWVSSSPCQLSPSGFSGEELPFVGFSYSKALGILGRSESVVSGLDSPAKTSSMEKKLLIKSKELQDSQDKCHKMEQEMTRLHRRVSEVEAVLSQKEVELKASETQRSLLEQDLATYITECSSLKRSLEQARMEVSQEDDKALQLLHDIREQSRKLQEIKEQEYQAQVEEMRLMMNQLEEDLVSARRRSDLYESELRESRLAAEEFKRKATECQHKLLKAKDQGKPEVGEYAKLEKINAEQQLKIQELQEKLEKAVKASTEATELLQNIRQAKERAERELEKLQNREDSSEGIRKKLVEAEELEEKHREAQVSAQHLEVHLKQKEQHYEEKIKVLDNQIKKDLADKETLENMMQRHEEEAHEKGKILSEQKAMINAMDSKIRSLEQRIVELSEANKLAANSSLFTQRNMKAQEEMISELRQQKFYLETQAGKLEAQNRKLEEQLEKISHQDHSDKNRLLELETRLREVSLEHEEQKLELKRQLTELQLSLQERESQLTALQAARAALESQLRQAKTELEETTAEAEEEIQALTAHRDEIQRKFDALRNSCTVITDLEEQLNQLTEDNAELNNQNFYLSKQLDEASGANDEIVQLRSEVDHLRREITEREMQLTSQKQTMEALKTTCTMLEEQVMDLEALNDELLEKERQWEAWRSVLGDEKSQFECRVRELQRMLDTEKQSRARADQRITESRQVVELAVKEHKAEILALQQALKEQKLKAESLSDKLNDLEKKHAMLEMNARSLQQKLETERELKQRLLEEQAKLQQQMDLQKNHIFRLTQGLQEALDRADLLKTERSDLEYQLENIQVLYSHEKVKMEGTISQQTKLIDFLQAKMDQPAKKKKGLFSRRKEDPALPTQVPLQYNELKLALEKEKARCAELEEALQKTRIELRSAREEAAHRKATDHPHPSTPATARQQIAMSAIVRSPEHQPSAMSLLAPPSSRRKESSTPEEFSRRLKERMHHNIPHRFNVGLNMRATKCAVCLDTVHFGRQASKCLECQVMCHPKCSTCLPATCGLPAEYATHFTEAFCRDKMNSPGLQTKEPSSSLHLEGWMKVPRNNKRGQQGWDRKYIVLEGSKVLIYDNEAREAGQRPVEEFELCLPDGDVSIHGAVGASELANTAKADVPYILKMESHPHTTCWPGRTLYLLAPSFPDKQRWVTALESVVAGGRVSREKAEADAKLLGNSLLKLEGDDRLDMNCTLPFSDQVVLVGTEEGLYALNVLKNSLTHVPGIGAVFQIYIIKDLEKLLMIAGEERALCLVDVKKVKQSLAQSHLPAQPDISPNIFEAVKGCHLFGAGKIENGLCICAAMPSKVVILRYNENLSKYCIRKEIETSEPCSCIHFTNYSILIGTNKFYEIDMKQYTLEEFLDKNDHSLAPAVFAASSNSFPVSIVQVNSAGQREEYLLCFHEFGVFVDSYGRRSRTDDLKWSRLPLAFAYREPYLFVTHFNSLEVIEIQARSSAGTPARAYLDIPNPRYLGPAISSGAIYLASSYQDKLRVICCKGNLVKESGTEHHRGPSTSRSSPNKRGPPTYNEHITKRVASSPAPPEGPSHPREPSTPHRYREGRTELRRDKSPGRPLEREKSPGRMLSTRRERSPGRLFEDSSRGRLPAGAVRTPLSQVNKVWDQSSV

[11] = target: Casein kinase I isoform alpha (Homo sapiens) (UniProt P48729); assay: Inhibition of human CSNK1A1 expressed in mammalian expression system assessed as remaining enzyme activity at 10 uM by kinome scan assay
[12] = target: Casein kinase I isoform gamma-2 (Homo sapiens) (UniProt P78368); assay: Inhibition of human CSNK1G2 expressed in bacterial expression system assessed as remaining enzyme activity at 10 uM by kinome scan assay
Chain of Casein kinase I isoform gamma-2 (Homo sapiens) (P78368 whole entry, looked up, canonical isoform): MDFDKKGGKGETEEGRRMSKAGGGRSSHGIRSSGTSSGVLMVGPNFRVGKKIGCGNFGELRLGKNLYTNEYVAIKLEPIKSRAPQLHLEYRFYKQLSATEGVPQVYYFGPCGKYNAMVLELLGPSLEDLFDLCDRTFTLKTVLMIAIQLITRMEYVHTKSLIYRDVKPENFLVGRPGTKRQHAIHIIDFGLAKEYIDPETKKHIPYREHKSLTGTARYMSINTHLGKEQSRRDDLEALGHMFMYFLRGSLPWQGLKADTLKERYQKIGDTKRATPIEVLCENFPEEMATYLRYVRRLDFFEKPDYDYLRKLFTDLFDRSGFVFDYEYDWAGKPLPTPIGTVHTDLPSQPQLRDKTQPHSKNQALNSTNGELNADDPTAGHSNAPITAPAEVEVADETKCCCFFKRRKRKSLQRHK

[13] = target: Casein kinase II subunit alpha (Homo sapiens) (UniProt P68400); assay: Inhibition of human CSNK2A1 expressed in mammalian expression system assessed as remaining enzyme activity at 10 uM by kinome scan assay
Chain of Casein kinase II subunit alpha (Homo sapiens) (P68400 whole entry, looked up): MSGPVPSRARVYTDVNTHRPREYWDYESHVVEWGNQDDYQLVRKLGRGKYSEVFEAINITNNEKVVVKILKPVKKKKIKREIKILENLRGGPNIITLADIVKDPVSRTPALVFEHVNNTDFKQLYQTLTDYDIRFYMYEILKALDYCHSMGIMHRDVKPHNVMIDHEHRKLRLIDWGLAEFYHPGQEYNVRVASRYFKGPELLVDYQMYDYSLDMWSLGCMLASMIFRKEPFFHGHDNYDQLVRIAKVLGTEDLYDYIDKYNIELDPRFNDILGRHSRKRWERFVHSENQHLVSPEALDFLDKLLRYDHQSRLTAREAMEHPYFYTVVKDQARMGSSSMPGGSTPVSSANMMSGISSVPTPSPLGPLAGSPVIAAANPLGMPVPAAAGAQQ

[14] = target: Casein kinase II subunit alpha' (Homo sapiens) (UniProt P19784); assay: Inhibition of human CSNK2A2 expressed in mammalian expression system assessed as remaining enzyme activity at 10 uM by kinome scan assay
Chain of Casein kinase II subunit alpha' (Homo sapiens) (P19784 whole entry, looked up): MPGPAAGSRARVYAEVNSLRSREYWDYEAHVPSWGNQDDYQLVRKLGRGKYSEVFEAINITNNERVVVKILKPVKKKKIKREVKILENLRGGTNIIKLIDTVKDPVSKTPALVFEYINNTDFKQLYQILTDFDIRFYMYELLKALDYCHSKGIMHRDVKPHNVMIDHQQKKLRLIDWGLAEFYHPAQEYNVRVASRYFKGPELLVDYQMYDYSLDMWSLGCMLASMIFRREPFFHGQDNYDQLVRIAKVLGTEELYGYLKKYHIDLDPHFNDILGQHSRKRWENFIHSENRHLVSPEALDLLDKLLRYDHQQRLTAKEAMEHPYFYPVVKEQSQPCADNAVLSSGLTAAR

[15] = target: Death-associated protein kinase 1 (Homo sapiens) (UniProt P53355); assay: Inhibition of human DAPK1 expressed in bacterial expression system assessed as remaining enzyme activity at 10 uM by kinome scan assay
[16] = target: Death-associated protein kinase 2 (Homo sapiens) (UniProt Q9UIK4); assay: Inhibition of human DAPK2 expressed in bacterial expression system assessed as remaining enzyme activity at 10 uM by kinome scan assay
[17] = target: Death-associated protein kinase 3 (Homo sapiens) (UniProt O43293); assay: Inhibition of human DAPK3 expressed in bacterial expression system assessed as remaining enzyme activity at 10 uM by kinome scan assay
[18] = target: Serine/threonine-protein kinase 17B (Homo sapiens) (UniProt O94768); assay: Inhibition of human DRAK2 expressed in bacterial expression system assessed as remaining enzyme activity at 10 uM by kinome scan assay
[19] = target: Dual specificity tyrosine-phosphorylation-regulated kinase 1B (Homo sapiens) (UniProt Q9Y463); assay: Inhibition of human DYRK1B expressed in bacterial expression system assessed as remaining enzyme activity at 10 uM by kinome scan assay
[20] = target: Homeodomain-interacting protein kinase 1 (Homo sapiens) (UniProt Q86Z02); assay: Inhibition of human HIPK1 expressed in mammalian expression system assessed as remaining enzyme activity at 10 uM by kinome scan assay
[21] = target: Homeodomain-interacting protein kinase 2 (Homo sapiens) (UniProt Q9H2X6); assay: Inhibition of human HIPK2 expressed in mammalian expression system assessed as remaining enzyme activity at 10 uM by kinome scan assay
[22] = target: Homeodomain-interacting protein kinase 3 (Homo sapiens) (UniProt Q9H422); assay: Inhibition of human HIPK3 expressed in mammalian expression system assessed as remaining enzyme activity at 10 uM by kinome scan assay
[23] = target: Interleukin-1 receptor-associated kinase 1 (Homo sapiens) (UniProt P51617); assay: Inhibition of human IRAK1 expressed in mammalian expression system assessed as remaining enzyme activity at 10 uM by kinome scan assay
[24] = target: Interleukin-1 receptor-associated kinase 3 (Homo sapiens) (UniProt Q9Y616); assay: Inhibition of human IRAK3 expressed in bacterial expression system assessed as remaining enzyme activity at 10 uM by kinome scan assay
[25] = target: Phosphatidylinositol 4-kinase beta (Homo sapiens) (UniProt Q9UBF8); assay: Inhibition of human PIK4CB expressed in mammalian expression system assessed as remaining enzyme activity at 10 uM by kinome scan assay
[26] = target: Serine/threonine-protein kinase pim-1 (Homo sapiens) (UniProt P11309); assay: Inhibition of human PIM1 expressed in bacterial expression system assessed as remaining enzyme activity at 10 uM by kinome scan assay
Chain of Serine/threonine-protein kinase pim-1 (Homo sapiens) (P11309 whole entry, looked up): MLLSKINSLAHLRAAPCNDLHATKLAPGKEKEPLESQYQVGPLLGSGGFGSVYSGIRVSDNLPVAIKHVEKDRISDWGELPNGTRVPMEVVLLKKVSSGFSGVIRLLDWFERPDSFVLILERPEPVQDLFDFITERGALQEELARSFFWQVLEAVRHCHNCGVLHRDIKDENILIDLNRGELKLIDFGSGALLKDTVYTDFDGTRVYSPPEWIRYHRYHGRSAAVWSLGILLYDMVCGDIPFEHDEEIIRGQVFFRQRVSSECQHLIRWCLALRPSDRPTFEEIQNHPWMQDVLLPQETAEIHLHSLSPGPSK

[27] = target: Serine/threonine-protein kinase pim-2 (Homo sapiens) (UniProt Q9P1W9); assay: Inhibition of human PIM2 expressed in bacterial expression system assessed as remaining enzyme activity at 10 uM by kinome scan assay
[28] = target: Phosphatidylinositol 5-phosphate 4-kinase type-2 gamma (Homo sapiens) (UniProt Q8TBX8); assay: Inhibition of human PIP5K2C expressed in mammalian expression system assessed as remaining enzyme activity at 10 uM by kinome scan assay
[29] = target: Ribosomal protein S6 kinase alpha-4 (Homo sapiens) (UniProt O75676); assay: Inhibition of human RPS6KA4 (Kin.Dom.2-C-terminal) expressed in mammalian expression system assessed as remaining enzyme activity at 10 uM by kinome scan assay
[30] = target: TGF-beta receptor type-2 (Homo sapiens) (UniProt P37173); assay: Inhibition of human TGFBR2 expressed in bacterial expression system assessed as remaining enzyme activity at 10 uM by kinome scan assay
Chain of TGF-beta receptor type-2 (Homo sapiens) (P37173 whole entry): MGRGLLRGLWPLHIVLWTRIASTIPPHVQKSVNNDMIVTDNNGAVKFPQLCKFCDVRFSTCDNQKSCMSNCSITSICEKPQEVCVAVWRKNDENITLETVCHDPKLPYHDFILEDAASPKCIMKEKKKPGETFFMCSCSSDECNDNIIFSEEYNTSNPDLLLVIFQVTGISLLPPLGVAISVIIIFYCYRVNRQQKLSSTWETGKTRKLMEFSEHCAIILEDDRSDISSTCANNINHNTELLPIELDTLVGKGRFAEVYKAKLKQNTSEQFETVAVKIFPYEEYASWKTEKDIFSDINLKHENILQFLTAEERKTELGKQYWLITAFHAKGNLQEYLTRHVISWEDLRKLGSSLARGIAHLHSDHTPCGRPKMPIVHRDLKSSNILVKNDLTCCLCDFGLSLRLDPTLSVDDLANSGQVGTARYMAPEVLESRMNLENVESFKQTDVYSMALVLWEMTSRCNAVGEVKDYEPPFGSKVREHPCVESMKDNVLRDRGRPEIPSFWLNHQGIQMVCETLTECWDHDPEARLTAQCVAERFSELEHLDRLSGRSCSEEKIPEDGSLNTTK

[31] = Toxicity in human pancreatic islets at >10 uM; settings: pancreatic islet

SMILES: COc1ccc2c(c1)[nH]c1c(N3CCC3)nccc12
Activity [1]: Active

SMILES: COc1ccc2c(c1)[nH]c1c(N3CCCC3c3ccccc3)nccc12 (stereo not given)
Activity [1]: inactive

inhibition [5]: Active
SMILES: COc1ccc2c(c1)[nH]c1c(CO)nccc12
Activity [1]: Active
Activity [2]: Active
Activity [3]: Dose-dependent effect
Activity [4]: Non-Toxic

SMILES: COc1ccc2c(c1)[nH]c1c(N3CCCC3)nccc12
Activity [1]: inactive

SMILES: COc1ccc2c(c1)[nH]c1c(N3CCCC3Cc3ccccc3)nccc12 (stereo not given)
Activity [1]: inactive

SMILES: COc1ccc2c(c1)[nH]c1c(C)nc(CO)cc12
Activity [1]: Active
Activity [2]: Active
Activity [3]: Dose-dependent effect
Activity [4]: Non-Toxic
inhibition [5]: Active
Activity [6]: 0%

SMILES: COc1ccc2c(c1)[nH]c1c(C)nccc12 [HARMINE]
Activity [1]: Active
Activity [7]: 83%
Activity [8]: 21%
Activity [6]: 55%
Activity [9]: 100%
Activity [10]: 29%
Activity [11]: 15%
Activity [12]: 19%
Activity [13]: 11%
Activity [14]: 23%
Activity [15]: 78%
Activity [16]: 72%
Activity [17]: 69%
Activity [18]: 73%
Activity [19]: 6.1%
Activity [20]: 21%
Activity [21]: 8.6%
Activity [22]: 9.4%
Activity [23]: 17%
Activity [24]: 15%
Activity [25]: 12%
Activity [26]: 45%
Activity [27]: 39%
Activity [28]: 36%
Activity [29]: 40%
Activity [30]: 78%
Activity [31]: Toxic

SMILES: COc1ccc2c(c1)[nH]c1c(Cl)nccc12
Activity [1]: Active
Activity [2]: Active

SMILES: COc1ccc2c(c1)[nH]c1c(C(C)=O)nccc12
Activity [2]: Active
